Bioassay records as filed in PubChem.
Shown are actives, neighbours in structure and some others; about 1.4% of the full set was active somewhere.
Dyrk1A ADPGlo: Dyrk1A (rat) kinase inhibition | Q63470 | ADP-Glo luminescence, NFATc1 peptide | inhibition, % at 12.5 µM | 310,000 tested, 0.43% active | AID 504441; in the data active means inhibition above about 50%;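 further: plate controls were vehicle with enzyme for no effect and no enzyme for full effect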
ARNT TACC3 PPI: disruptors of human ARNT/TACC3 interaction. Q9Y6A5. AlphaScreen His-ARNT PAS-B/GST-TACC3 binding, luminescence; TACC3 fragment carries E629A point mutation. inhibition, % at 9.99 µM. 390,000 tested, 0.66% active. AID 623870;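 active means mean inhibition of replicates at least 50% and at least half of replicates each reaching 50%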;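 further: 0% = complete ARNT plus TACC3 wells and 100% = ARNT alone without TACC3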
CAL PDZ FP-1: blocks peptide binding to the human CAL PDZ domain; Q9HD26; purified CAL PDZ, TMR-peptide fluorescence polarization, 1 h; inhibition, % at 24.9 µM; 300,000 tested, 0.92% active; AID 602252;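 active means mean inhibition of at least 30% with at least half of replicates also reaching 30%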;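 further: 0% = DMSO neutral control and 100% = excess unlabeled competitor peptide PRC23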
CAL PDZ FP-2: blocks peptide binding to human CAL PDZ domain. purified CAL PDZ, TMR-peptide fluorescence polarization, 1 h. inhibition, % at 20 µM. AID 504414. 330,000 tested, 0.02% active. Q9HD26;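 active means highest replicate inhibition of at least 40%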;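 further: plate controls were DMSO neutral control wells for no effect and unlabeled competitor peptide control wells for full effect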
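Material: tagged CAL PDZ domain; buffer or medium: 25 mM sodium phosphate pH 7.4, 150 mM NaCl, TCEP, IgG, Thesit; compound dosing: single point, 20 µM; schedule: 1 h incubation at room temperature before polarization reading; measured by: FP readout, S and P plane fluorescence; read-out basis: percent inhibition from loss of millipolarization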
ARNT Alpha ctr: AlphaScreen artifact in ARNT/TACC3 counter-screen | shares compounds with ARNT TACC3 PPI | 1,200 tested, 50% active | AC50, µM (top dose mostly 68 µM), without a hit: top-dose activity change, negative = signal decrease | His-ARNT PASB-GST AlphaScreen artifact counter-screen, luminescence;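 active means every separate test run was called active for a drop in luminescence, with AC50 within twice the top valid dose, actives reach about 71 µM in these data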
* = called active by the depositor; nt = not tested or not shown; + = active, no number; [ ] = dose if it differs, or a comment.

SMILES	Dyrk1A ADPGlo	ARNT TACC3 PPI	CAL PDZ FP-1	CAL PDZ FP-2	ARNT Alpha ctr
O=S(=O)(c1ccccc1)c1nc(-c2ccco2)oc1Nc1ccccc1	-5.3	+	5.8	0.4	61.8µM*
COCC(=O)N(C)C[C@H]1Oc2cc(C3=CCCCC3)ccc2S(=O)(=O)N([C@@H](C)CO)C[C@@H]1C	nt	-0.1	nt	nt	nt
COc1ccccc1-c1ccc([C@H]2[C@@H](CO)N(C(=O)C3CCOCC3)[C@H]2C#N)cc1	nt	-0.1	nt	nt	nt
O=S(=O)(N[C@H]1CC[C@H](CCn2cc(-c3ccccn3)nn2)O[C@@H]1CO)c1cccc(F)c1	nt	78.5*	nt	nt	34.2µM*
CCc1ccc(S(=O)(=O)NC2CCCCNC2=O)cc1 (configuration not stated)	2.8	nt	2.5	-0.3	nt
CC(C)NC(=O)Nc1ccc2c(c1)C(=O)N([C@H](C)CO)C[C@@H](C)[C@@H](CN(C)C(=O)Nc1ccccc1)OCCCC[C@@H](C)O2	nt	66.2*	nt	nt	-3.4%[38 µM]
COC(=O)C1(NC(=O)CNC(=O)OCc2ccccc2)CCCC1	-4.9	+	-2.4	0.1	-0.6%
COc1ccc(NC(=O)Nc2ccc3c(c2)CC(=O)N([C@@H](C)CO)C[C@@H](C)[C@H](CN(C)Cc2ccc(Oc4ccccc4)cc2)O3)cc1	nt	58.3*	nt	nt	20µM*
COc1ccc(NC(=O)N[C@H]2CC[C@@H](CCn3cc(-c4ccccn4)nn3)O[C@@H]2CO)cc1	nt	95.3*	nt	nt	38.7µM*
Cc1[nH]n2c(=O)c3c(nc2c1-c1ccccc1)CCC3	11.5	58.7*	nt	-2.1	-1.4%
O=S(=O)(N[C@@H]1CC[C@@H](CCn2cc(-c3ccccn3)nn2)O[C@@H]1CO)c1cccc(F)c1	nt	94.1*	nt	nt	46.7µM*
Cc1noc(C)c1NC(=O)Nc1ccc2c(c1)C(=O)N([C@H](C)CO)C[C@H](C)[C@@H](CN(C)S(=O)(=O)c1cn(C)cn1)OCCCC[C@H](C)O2	nt	-4.4	nt	nt	nt
C[C@@H]1CN([C@H](C)CO)C(=O)Cc2cc(NC(=O)CCN3CCOCC3)ccc2O[C@@H]1CN(C)C	nt	-24.2	nt	nt	nt
C[C@H](CO)N1C[C@H](C)[C@H](CN(C)Cc2ccc(Oc3ccccc3)cc2)Oc2ccc(NC(=O)Nc3cccc4ccccc34)cc2CC1=O	-4.7	-3.3	-0.2	-0.1	nt
c1ccc(-c2nccc(-c3ccco3)n2)nc1	1.0	59.2*	5.1	0.0	56.5µM*
Cc1noc(C)c1NC(=O)NCC[C@H]1CC[C@H](NC(=O)Cc2cccnc2)[C@@H](CO)O1	nt	-2.5	nt	nt	nt
N#Cc1ccc(C(=O)Nc2nnc(-c3ccccn3)o2)cc1	5.8	54.4*	-0.7	0.9	-21.9%
COCCCN=Cc1c(-c2ccccc2)[nH]n(-c2nc3ccccc3s2)c1=O	0.3	57.6*	-4.6	-4.3	-31.0%
c1ccc(N=Nc2ccc3cccccc2-3)cc1	8.6	56.8*	nt	-0.8	3.21µM*
CC(C)NC(=O)Nc1ccc2c(c1)C(=O)N([C@@H](C)CO)C[C@H](C)[C@@H](CN(C)C)OCCCC[C@H](C)O2	nt	108.8*	nt	nt	-0.6%[42 µM]
CN(C)CC(=O)Nc1ccc2c(c1)[C@@H]1C[C@@H](CC(=O)N3CCOCC3)O[C@H](CO)[C@@H]1O2	nt	-1.1	nt	nt	nt
COc1ccc(Cc2nnc(NN)[nH]c2=O)cc1OC	-0.9	+	4.8	-1.4	26.5µM*
Cc1ccc(CNC(=O)CCNS(=O)(=O)c2ccc3c(c2)c(=O)n(C)c(=O)n3C)cc1	-1.0	8.2	nt	-1.6	nt
C[C@@H]1CCCCO[C@H](CN(C)Cc2ccc3c(c2)OCO3)[C@H](C)CN([C@H](C)CO)C(=O)c2cc(NC(=O)Nc3ccc(F)cc3)ccc2O1	nt	20.0	nt	nt	nt
COC(=O)c1sc(N)c(C(=O)OC)c1COC(=O)c1c(C)noc1C	2.2	1.3	nt	-1.3	nt
Cc1[nH][nH]c(=O)c1C(c1ccc(-c2ccc(F)cc2)o1)c1c(C)[nH][nH]c1=O	-1.5	48.3*	-4.0	-0.6	-19.3%
C/C(CCc1ccco1)=N\NC(=O)CNc1cccc2ccccc12	0.6	-14.7	3.9	-3.2	nt
CC1CCCC(C)N1/N=C/c1ccc([N+](=O)[O-])cc1 (configuration not stated)	-0.2	51.0*	-4.1	nt	23.7µM*
CCN(C(=O)COc1cccc2cccnc12)C1CCS(=O)(=O)C1 (configuration not stated)	-5.3	53.2*	0.7	-2.7	-10.9%
Cc1ccc(S(=O)(=O)Nc2cccc3c2O[C@@H](CN(C)Cc2ccc(C(F)(F)F)cc2)[C@H](C)CN([C@H](C)CO)C3=O)cc1	nt	0.0	nt	nt	nt
